# Published values of several laboratories.
# Each line is one published result; the experiments were not run side by side.
# Target: Serine/threonine-protein kinase 17A (STK17A, Homo sapiens, UniProt Q9UEE5)
# Residues used in one study (Q9UEE5 1-414): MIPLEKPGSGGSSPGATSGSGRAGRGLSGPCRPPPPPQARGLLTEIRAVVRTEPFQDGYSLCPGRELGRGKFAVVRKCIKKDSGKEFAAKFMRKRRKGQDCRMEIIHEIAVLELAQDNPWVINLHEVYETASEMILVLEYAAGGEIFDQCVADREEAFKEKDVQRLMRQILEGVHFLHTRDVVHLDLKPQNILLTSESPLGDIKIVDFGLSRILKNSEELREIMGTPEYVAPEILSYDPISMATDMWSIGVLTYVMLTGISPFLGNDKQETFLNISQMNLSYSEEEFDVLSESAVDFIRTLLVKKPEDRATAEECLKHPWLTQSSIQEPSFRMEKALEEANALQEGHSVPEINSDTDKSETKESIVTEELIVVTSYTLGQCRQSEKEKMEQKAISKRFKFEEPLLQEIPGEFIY
SMILES,effect on,technique,tested at,remaining binding [%]
O=C(c1ccc(Nc2ncc(Cl)c(-c3ccc(Cl)s3)n2)cc1)N1CCC(N2CCCC2)CC1,binding,competition with immobilised ligand,1 µM,0.8
C[C@@]1(Cc2ccc(C#N)cc2)C(=O)N(c2cc(Cl)cc(Cl)c2)c2ncc(C(=O)NC3(c4nc(C5CCC5)no4)CC3)n21,cell-free assay,competition with immobilised ligand,1 µM,91
O=C(NCCCN1CCOCC1)c1ccc(Nc2nccc(-c3cc4ccccc4s3)n2)cc1,binding,competition with immobilised ligand,1 µM,0
O=C(Nc1cccnn1)N1CCC(=Cc2cccc(Oc3ccc(C(F)(F)F)cn3)c2)CC1,cell-free assay,competition with immobilised ligand,1 µM,79
c1cncc(-c2cccc(Nc3nccc(NC4CCCCC4)n3)c2)c1,binding,competition with immobilised ligand,10 µM,47
C[C@@H]1CCN(c2nccc(-c3cnn4ncccc34)n2)C1,binding,,1 µM,19
O=C(Nc1c[nH]nc1C(=O)NC1CCNCC1)c1cc(F)cc(F)c1,binding,competition with immobilised ligand,1 µM,95
CN(C)c1nccc(-c2cnn3ncccc23)n1,binding,,1 µM,76
COc1cnc(Nc2cccc(S(N)(=O)=O)c2)nc1N1CCN(c2ccccc2)C(=O)C1,binding,competition with immobilised ligand,1 µM,98
N[C@H]1CCN(c2nccc(-c3cnn4ncccc34)n2)C1,binding,,1 µM,100
C[C@@H](c1ccc(-n2cnc3c(N)ncnc32)cc1)N1CCc2nn(C)c(Cc3ccccc3)c2C1=O,binding,competition with immobilised ligand,0.1 µM,91
CCN1CCN(Cc2ccc(C(=O)Nc3ccc(C)c(Oc4ccc5c(c4)CC(=O)N5)c3)cc2C(F)(F)F)CC1,binding,competition with immobilised ligand,1 µM,100
CNC(=O)Nc1ccc2c(c1)CC[C@@]21OC(=O)N(CC(=O)N(Cc2ccc(F)cc2)[C@@H](C)C(F)(F)F)C1=O,cell-free assay,competition with immobilised ligand,1 µM,100
CN(CCCC(F)(F)F)c1nccc(-c2cnn3ncccc23)n1,binding,,1 µM,100
Cc1c(C(=O)O)cc(-c2ccc(C3CCNCC3)cc2)c2ccc(-c3ccc(C(F)(F)F)cc3)cc12,cell-free assay,competition with immobilised ligand,1 µM,99
O=C(NCCCN1CCOCC1)c1ccc(Nc2ncc(Cl)c(-c3ccc(Cl)s3)n2)cc1,binding,competition with immobilised ligand,1 µM,0.85
CN(C)c1nccc(-c2cnc3ncccn23)n1,binding,,1 µM,100
Nc1ncc2c(n1)-c1c([nH]c3ccc(C#CC4CC4)cc13)CCCC2,binding,competition with immobilised ligand,1 µM,98
O=S(=O)(NC1CCC(c2cc(F)ccc2F)(S(=O)(=O)c2ccc(Cl)cc2)CC1)C(F)(F)F (stereo not shown),cell-free assay,competition with immobilised ligand,1 µM,86
c1cnn2ncc(-c3ccnc(N4CCC45COC5)n3)c2c1,binding,,1 µM,100
c1ccc(N2CCN(Cc3nc4ccccc4[nH]3)CC2)nc1,cell-free assay,competition with immobilised ligand,1 µM,100
CNC(=O)[C@@H]1CC[C@@H](n2c(-c3ccc4cnccc4c3)nc3ccc(C(=O)NCc4cccc(C(N)=O)c4)cc32)C1,binding,competition with immobilised ligand,1 µM,100
